Test results taken from the RNAGym collection of RNA variant scans (doi:10.1126/science.aae0568).
Fewer inactive variants are shown than the library holds.

B1: tRNA (parent)
chain: GUUCCGUUGGCGUAAUGGUAACGCGUCUCCCUCCUAAGGAGAAGACUGCGGGUUCGAGUCCCGUACGGAACG

Variants of: B1
Test: yeast fitness relative to wild type (ratio to wild type); higher = fitter; tRNA-Arg(CCU), competitive growth, 37 C, YPD
Outline: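 The tRNA-Arg(CCU) gene variants were made by chemical synthesis with a 3% per-site mutation rate at 69 sites and inserted at the native genomic locus of Saccharomyces cerevisiae. After pooling, the strains were competed in YPD at 37°C for 24 hours in six parallel replicates. Gene amplicons from the start population and each end population were read by 100-nucleotide paired-end sequencing, and Darwinian fitness relative to wild type was taken from genotype frequency changes. Genotypes needed ≥ 100 starting reads, and estimates < 0.5 were set to 0.5.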

Going from GUUCCGUUCGCGUCAUGGUAAGGCGUCUCCCUCCUAAGGAGAAGACUGCGGAAUCGAGUCCCGUACGGAACG to GUUCCGUUCGCGUAUUGGUAACGCGUCGCCCUCCUAAGGAGAAGACUGCGGGUUCGAGUCCCGUAAGGAACG, the yeast fitness falls from 0.503 to ≤ 0.5.

Going from GUUCCGUUCGCGUAUUAGUAACGCGUCUCCCUCCUAUGGAGAAGCCUGCGGGUUCGAGUCCCGUACGGAACG to GUUCCGUUAGCGUAAUGGUAACGCGUCCCCCUCCUAAGGAGAAGACUGCGGGUUCGAGUCCCGUACGGAGCG, the yeast fitness rises from ≤ 0.5 to 0.673.

Going from GUUCCGUUCGCGUACUGGUAACGCGUCUCCCUCCUAAGGAGAAGACUGCGGGUUCGAGUCCCGUACGGAACG to GUUCCGUUCGCGUAUUGGUAACGCGUCUCCCUCCUAAGGAGAAGACUGCGGGUUCGAGUCCCGUACGGAACG, the yeast fitness falls from 0.609 to 0.603.

GUUCCGUUCGCGUAGUGGUAACGCGUCUCCCUCCUAAGGAGAAGACUGAGGGUUCGAGUCCCGUACGGUACG and GUUCCGUUCGCGUAGUGGUAACGCGUCUCCCUUCUCAGCAGAAGAGUGCGCGUUCGAGUCCCGUACGGAACG cannot be ordered by yeast fitness: ≤ 0.5 for the first, ≤ 0.5 for the second.

GUUCCGUUAGCGUAAUGGUAACGCGUCUCCCCGCUAGGGAGAAGACUGCGGAUUUGAGUCCCAUUCGGAACG and GUUCCGUUAGCGUAAUGGUAACGCGUCCCUCUCCUAAGGAGAAGACUGCGGGUUCGAGUCCCGUACGGUACG cannot be ordered by yeast fitness: ≤ 0.5 for the first, ≤ 0.5 for the second.

GUUCCGUUAGCGUAAUGGUAACGCGUCUCCCGCCUAAGGCGAAGAGUGCGGGUUCGAGUCCCGUACGGAACG and GUUCCGUUAGCGUAAUGGUAACGCGUCGCCCUCCUAAGGAGAAGCCUGCGGGUUCGAGUCCCGUACGGAACG cannot be ordered by yeast fitness: ≤ 0.5 for the first, ≤ 0.5 for the second.

First: GUUCCGUUAGCGUAAUGGUAACGCGUCCCCCUCCUAAGGAGAAAACUGCGCGUUCGACUCCCGUACGCAACG
Second: GUUCCGUUAGCGUAAUGGUAACGCGUCUCCCUCCUAAGGAGAAGACUGCGGGUUCGAGUCCCGAACGGAACG
The yeast fitness of the first is lower: ≤ 0.5 for the first, 0.811 for the second.

Going from GUUCCGUUAGCGUAAUGGUAACGCGUCUCCCUCCUAAGGAGAAGACUGCGGGUUCGAGUCCCGCACGGAACG to GUUCCGUUAGCGUAAUGGUAACGCGUCUCCCGCCUAAGGAGAAGACUGGGGGUUAGAGUCCCGUACGGAACG, the yeast fitness falls from 0.985 to ≤ 0.5.

Going from GUUCCGUUCGCGUGAUGGUAACGCGACUCCCGCCUAAGGAGAAGACUGCGGGUUCGAGUCCCGUACGGAACG to GUUCCGUUAGCGUAAUGGUAACGCGUCUCCCUCCUAAGGAGAAGACUGCGGGUCCAAGUCCCGUACGGAACG, the yeast fitness rises from ≤ 0.5 to 0.661.

First: GUUCCGUUCGCGUACUGGUAACGCGUCUCCCUCCUAAGGAGAAGCCUGUGGGUUCGAGUCCGGUAUGGAACG
Second: GUUCCGUUCGCGUUAUGGUAACGCGUCUCCCUCCUAAGGAGAAGACUGCGGGUUCGAGUCCCGUACGGAACG
The yeast fitness of the first is higher: 0.591 for the first, 0.509 for the second.

Compared with GUUCCGUUAGCGUAAUGGUAACGCGUCUCCCUCCUAAGGAGAAGACUGCGGGUGCGAGUCCCGUACGGAACG, GUUCCGUUCGCGUGAUGGUAACGCGUCUCCCUCCUAAGGAGAAGACUGCGGGUUCGAGUCCCGUACAGAACG is lower in yeast fitness: 0.552 for the first, ≤ 0.5 for the second.

Compared with GUUCCGUUAGCGUAAUGGUAACGCGUCUCCCUCCUAAGGAGAAGACUGCGGGUUCGAGCCCCGUACGGUACG, GUUCCGUUAGCGUAAUGGUAACGCGUCCCCCUCCUAAGGAGAAGACUGCGGGUUGGAGUCCGGUACGGAACG is lower in yeast fitness: 0.776 for the first, ≤ 0.5 for the second.

Going from GUUCCGUUAGCGUAAUGGUAACGCGUCUCCCCCCUAAGGAGAGGACUGCGGAUUCGAGUCGCGUACGGAACG to GUUCCGUUAGCGUAAUGGUAACGCGUCACCCUCCUAAGGAGAAGACUGCGGGUUCGAGUGCCGUACGGAACG, the yeast fitness falls from 0.63 to ≤ 0.5.

First: GUUCCGUUAGCGUAAUGGUAACGCGUCUCCCUCCUAAGGAGAAGACAGCGGGUUCGAGUCCCGUACGGAACG
Second: GUUCCGUUAGCGUAAUGGUAACGCGUCCCCCUCCUAAGGCGAAGACUACGGGUUCGAGUCCCGUACGGAACG
The yeast fitness of the first is higher: 0.796 for the first, ≤ 0.5 for the second.

GUUCCGUUCGCGUCAUGAUAACGCGUCUCCCUCCUAAGGAGAACACUGCGGGUUCGCGUCCCGUACGGAACG and GUUCCGUUCGCGUGAUGGUAACGCGUCUCCCUCCUAAGGAGAAGACCGCGGGUUCGAGUCCCGUACGGAACG cannot be ordered by yeast fitness: ≤ 0.5 for the first, ≤ 0.5 for the second.

Compared with GUUCCGUUAGCGUAAUGGUAACGCGUCUCCCUCCUAAGGAGAAGACUGCGGGUUCGAGACCCGUAAGGAACG, GUUCCGUUAGCGUAAUGGUAACGCGUCUCCCUCCUAAGGAGAAGACUGCGGGCUCGAGUCCCGUACGGAACG is higher in yeast fitness: 0.55 for the first, 0.77 for the second.

GUUCCGUUAGCGUAAUGGUAACGCGUCACCCUCCUAAGGAGAAGACUGCGGGUUCGAGUCCCGUUCGGAACG and GUUCCGUUCGCGUUAUGGUAACGCGUCUCCCUCCUAAGGAGAAGACUGCGGGUUCGAGUCCGGUACGGAACG cannot be ordered by yeast fitness: ≤ 0.5 for the first, ≤ 0.5 for the second.

GUUCCGUUCGCGUAAUGGUGACGCGUCUCCCUCCUAAGGAGAAGACUGCCGGUUCGAGUCCCGUACGGAACG and GUUCCGUUCGCGUACUGGUAACGCGUCUCCGUCCUAAGGGGAUGACUGCGGGUUCGAGUCCCGUACGGAACG cannot be ordered by yeast fitness: ≤ 0.5 for the first, ≤ 0.5 for the second.

For GUUCCGUUAGCGUAAUGGUAACGCGUCCCCCUCCUAAGGAGAAGACUGAGGGUUCGAGUCCCGUACGGAACG, the yeast fitness was ≤ 0.5.
